In general, pIC50 refers to the IC50 on a negative log10 scale, so that one unit is a factor of ten.

Structures are written as SMILES. pIC50: −log10 of the molar value.

The target of experiment [1] is T1, Melanocortin receptor 4 (Homo sapiens, UniProt P32245). Kind of experiment: Inhibition against human melanocortin-4 (MC4) receptor. An outline of the steps: (§1)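 BHK570 cells stably transfected with MC4 cDNA, with clones selected in G418/MTX medium. Membranes were homogenised in 20 mM Hepes pH 7.1, 5 mM MgCl2 and bacitracin. 10 μg membranes were incubated with 80 pM 125-labelled NDP-α-MSH and varying test concentrations in 25 mM HEPES pH 7.0 buffer (CaCl2, MgSO4, EGTA, tween 20, 0.1% HSA) for 2 h at 25 °C. Samples were filtered and washed with ice-cold saline, then counted; IC50 was determined.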

The target in experiment [2] is T2, Type-1 angiotensin II receptor (Homo sapiens, UniProt P30556).
T2 sequence (P30556 whole entry): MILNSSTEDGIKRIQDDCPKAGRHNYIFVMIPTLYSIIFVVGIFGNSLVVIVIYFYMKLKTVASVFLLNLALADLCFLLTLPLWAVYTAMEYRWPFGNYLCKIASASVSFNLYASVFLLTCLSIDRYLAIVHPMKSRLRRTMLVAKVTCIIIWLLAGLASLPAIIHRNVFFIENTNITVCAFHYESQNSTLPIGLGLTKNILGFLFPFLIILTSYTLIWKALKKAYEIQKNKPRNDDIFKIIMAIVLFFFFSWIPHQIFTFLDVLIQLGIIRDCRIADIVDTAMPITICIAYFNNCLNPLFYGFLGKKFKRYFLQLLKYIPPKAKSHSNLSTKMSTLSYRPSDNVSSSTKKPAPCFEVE
In words: Inhibition against human angiotensin II receptor, type 1 (AG2-R). The essentials: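 Competition binding assay with saralasin as tracer, run externally by a contract lab following a published method. IC50 values were derived from tracer displacement.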

Experiment [3] deals with Growth hormone secretagogue receptor type 1 (Sus scrofa, UniProt Q95254). Kind of experiment: Inhibition against pig growth hormone secretagogue (GHS) receptor.
The target of experiment [4] is T3, Growth hormone secretagogue receptor type 1 (Homo sapiens, UniProt Q92847). In words: Inhibition against human growth hormone secretagogue (GHS) receptor. An outline of the steps:
(§2)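 Competition binding assay with ghrelin as tracer, run as previously described. IC50 values were derived from tracer displacement.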

Experiment [5] has as its target 5-hydroxytryptamine receptor 6 (Homo sapiens, UniProt P50406). Kind of experiment: Inhibition against human 5-hydroxytryptamine 6 receptor.
Experiment [6] deals with T1, Melanocortin receptor 4. In words: Inhibition against human melanocortin-4 (MC4) receptor; No binding detected. The essentials: as §1
For experiment [7], the target named is T3, Growth hormone secretagogue receptor type 1. In words: Inhibition against human growth hormone secretagogue (GHS) receptor; No binding detected. The essentials:
as §2

T1 sequence (P32245 whole entry): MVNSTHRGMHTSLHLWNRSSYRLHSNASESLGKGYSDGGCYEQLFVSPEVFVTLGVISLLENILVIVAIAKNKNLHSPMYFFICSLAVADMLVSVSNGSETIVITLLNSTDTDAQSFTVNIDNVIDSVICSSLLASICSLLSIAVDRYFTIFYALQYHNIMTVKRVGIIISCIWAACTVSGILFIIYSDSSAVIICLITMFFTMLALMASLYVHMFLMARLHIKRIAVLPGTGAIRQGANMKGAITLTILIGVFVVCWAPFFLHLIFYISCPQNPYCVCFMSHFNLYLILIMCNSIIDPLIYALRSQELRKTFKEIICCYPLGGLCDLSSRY
T3 sequence (Q92847 whole entry): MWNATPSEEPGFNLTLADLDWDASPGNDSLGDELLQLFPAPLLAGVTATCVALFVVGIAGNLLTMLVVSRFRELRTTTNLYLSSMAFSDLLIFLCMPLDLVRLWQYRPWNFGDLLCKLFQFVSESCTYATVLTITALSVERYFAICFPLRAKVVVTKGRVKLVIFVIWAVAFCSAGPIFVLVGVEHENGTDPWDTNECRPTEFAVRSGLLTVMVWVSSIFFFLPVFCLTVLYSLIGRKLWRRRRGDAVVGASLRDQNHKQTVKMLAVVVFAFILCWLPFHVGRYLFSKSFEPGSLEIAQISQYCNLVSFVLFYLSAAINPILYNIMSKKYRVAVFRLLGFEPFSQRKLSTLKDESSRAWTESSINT
5-hydroxytryptamine receptor 6, sequence (P50406 whole entry): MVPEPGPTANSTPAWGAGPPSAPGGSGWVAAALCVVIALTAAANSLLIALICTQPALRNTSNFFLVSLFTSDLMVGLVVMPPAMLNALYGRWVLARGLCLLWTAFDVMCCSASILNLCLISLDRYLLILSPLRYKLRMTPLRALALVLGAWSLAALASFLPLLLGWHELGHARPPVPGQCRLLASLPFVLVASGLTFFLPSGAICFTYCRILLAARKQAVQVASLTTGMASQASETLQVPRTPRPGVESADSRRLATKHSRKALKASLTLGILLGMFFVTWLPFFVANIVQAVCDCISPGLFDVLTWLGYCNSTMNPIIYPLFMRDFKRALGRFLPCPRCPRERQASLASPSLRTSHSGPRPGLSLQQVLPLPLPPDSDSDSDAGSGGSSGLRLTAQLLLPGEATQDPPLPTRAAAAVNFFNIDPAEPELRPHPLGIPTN
Growth hormone secretagogue receptor type 1 (Sus scrofa, UniProt Q95254), sequence (Q95254 whole entry): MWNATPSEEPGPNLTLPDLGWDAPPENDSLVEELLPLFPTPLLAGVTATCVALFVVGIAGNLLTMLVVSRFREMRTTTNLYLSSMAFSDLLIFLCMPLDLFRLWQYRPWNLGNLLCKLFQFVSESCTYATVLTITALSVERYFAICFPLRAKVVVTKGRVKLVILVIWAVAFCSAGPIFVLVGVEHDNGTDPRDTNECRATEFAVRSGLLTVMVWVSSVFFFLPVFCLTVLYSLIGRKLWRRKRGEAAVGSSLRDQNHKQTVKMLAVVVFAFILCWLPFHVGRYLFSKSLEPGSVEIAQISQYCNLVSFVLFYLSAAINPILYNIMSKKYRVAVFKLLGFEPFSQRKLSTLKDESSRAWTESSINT

`Cc1ccc2[nH]c(-c3ccc(Br)cc3)c(CCCCCNC3CCCCC3)c2c1`: the negative logarithm of the IC50 (pIC50) against Melanocortin receptor 4 [1] is 6.21. On to `CC(C)(N)CC(=O)N[C@@H]1CCc2ccccc2N(Cc2ccc(-c3ccccc3-c3nnn[nH]3)cc2)C1=O`, for which the negative-log IC50 (pIC50) is 5.44 in experiment [2], 7.20 in experiment [3] and 5.55 in experiment [4]. With `CS(=O)(=O)N1CC2(CCN(C(=O)[C@@H](Cc3ccc(Cl)cc3)NC(=O)C3Cc4ccccc4CN3)CC2)c2ccccc21` (some centres undefined), the negative-log IC50 (pIC50) in experiment [4] was 6.72; at Melanocortin receptor 4 [1], 7.00.

With `CN(C)CCCc1c(-c2cccc(Br)c2)[nH]c2ccccc12`, in experiment [5], the negative-log IC50 (pIC50) was 9.15. Turning to `CC(C)(N)C(=O)N[C@H](COCc1ccccc1)C(=O)N1CCC2(CC1)CN(S(C)(=O)=O)c1ccccc12` [IBUTAMOREN], the IC50 entry at Melanocortin receptor 4 [6] is “Not Active”. In the case of `CCCCc1nc(Cl)c(CO)n1Cc1ccc(-c2ccccc2-c2nnn[nH]2)cc1` [LOSARTAN], in experiment [7], the IC50 result was “Not Active”.

These data come from ChEMBL document CHEMBL1137085, “Recognition of privileged structures by G-protein coupled receptors” (J Med Chem, 2004).
